Source: PubChem BioAssay
HKDC1 inh – blocks human hexokinase HKDC1 activity; Q2TB90; recombinant HKDC1, G6PDH/diaphorase resazurin coupled fluorescence; inhibition, % at 20 µM; 340,000 tested, 0.16% active; AID 493160;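 active = inhibition above about 35% when tested at 20 µM, limit read from the data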;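 note: plate controls were DMSO wells with enzyme for no effect and DMSO wells lacking enzyme for full effect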
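Test system: HK5 enzyme. Quantity: 5 µg/mL HK5 final. Reagent: glucose and ATP substrates. Schedule: 90 min reaction incubation at room temperature, dark. Technique: resazurin-to-resorufin fluorescence via G6PDH and diaphorase coupling, 525/613 nm. Control set: DMSO wells with and without enzyme mix.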
UCH37 DUB inh – human UCH37 deubiquitinating enzyme inhibition. Q9Y5K5. purified proteasome/UCH37, Ub-AMC cleavage fluorescence. inhibition, % (test concentration not listed). 330,000 tested, 0.33% active. AID 588478;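 active = mean inhibition over replicate wells above about 20%, limit read from the data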;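 note: 0% = compound-free wells with enzyme and 100% = wells lacking proteasome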
Target sequence (Q9Y5K5 whole entry, looked up): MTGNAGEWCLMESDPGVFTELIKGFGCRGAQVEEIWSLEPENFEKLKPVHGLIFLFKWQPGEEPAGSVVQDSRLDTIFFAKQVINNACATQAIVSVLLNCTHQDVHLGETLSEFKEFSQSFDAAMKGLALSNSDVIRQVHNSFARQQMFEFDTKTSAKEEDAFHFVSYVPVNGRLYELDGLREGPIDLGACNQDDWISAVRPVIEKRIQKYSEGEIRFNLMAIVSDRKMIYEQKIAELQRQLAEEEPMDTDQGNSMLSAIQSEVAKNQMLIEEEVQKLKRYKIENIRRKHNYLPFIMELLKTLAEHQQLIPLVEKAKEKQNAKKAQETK
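Material: Human UCH37 enzyme supplied as purified proteasome complex | Schedule: 30 min compound-proteasome preincubation then 25 min substrate reaction, room temperature | Detection: AMC fluorescence from Ub-AMC cleavage, excitation 355 nm, emission 460 nm | Benchmarks: Wells without proteasome as full block, compound-free enzyme plus substrate as uninhibited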
TDP2 inh – TDP2 (human) inhibition, absorbance primary screen | inhibition, % at 12.8 µM | recombinant TDP2, T5PNP hydrolysis, p-nitrophenol absorbance 415 nm | AID 720702 | O95551 | 370,000 tested, 0.34% active;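 active = inhibition above the mean of all tested compounds plus 3 SD, set per campaign, cut at about 25% in these data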;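 note: 0% = DMSO with enzyme and 100% = buffer with substrate but no TDP2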
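Material: recombinant human TDP2; quantity: TDP2 enzyme at 120 nM final; medium: Tris-HCl pH 7.5 with MgCl2; compound: single concentration, 12.8 µM nominal, with 1% DMSO; incubation: 2 h enzyme incubation at 37 °C; signal: epi absorbance; measure: percent inhibition; benchmarks: high control without enzyme, low control DMSO plus TDP2; repeats: singlicate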
PAD4 FP inh – blocks human protein arginine deiminase 4; recombinant PAD4, RCA probe fluorescence polarization; 330,000 tested, 0.41% active; inhibition, % at 6.36 µM;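 active = percent inhibition above a cutoff equal to the mean of all tested compounds plus 3 SD, cut at about 15% in these data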;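 note: 0% = PAD4 with RCA probe and DMSO and 100% = probe without PAD4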
GSTO1 counter – GSTO1 inhibition, counter-screen for RBBP9 inhibitors; recombinant GSTO1, activity-based probe fluorescence polarization; inhibition, % at 5.96 µM; 300,000 tested, 1.1% active; AID 1974;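 active = inhibition above the campaign mean inhibition plus 3 SD, cut at about 35% in these data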;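 note: 0% = GSTO1-1 with DMSO and 100% = wells lacking GSTO1-1 enzyme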
Target sequence (P78417 whole entry, looked up): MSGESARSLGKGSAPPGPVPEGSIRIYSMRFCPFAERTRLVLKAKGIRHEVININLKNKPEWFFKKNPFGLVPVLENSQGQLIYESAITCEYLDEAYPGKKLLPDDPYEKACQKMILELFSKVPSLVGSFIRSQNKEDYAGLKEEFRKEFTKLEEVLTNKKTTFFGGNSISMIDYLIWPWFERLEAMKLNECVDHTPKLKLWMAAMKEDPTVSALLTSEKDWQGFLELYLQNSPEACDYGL
Fh CTSL1 inh – blocks F. hepatica cathepsin L1 in PFM18AAP counter-screen. recombinant F. hepatica cathepsin L1, Z-Leu-Arg-MCA fluorescence. inhibition, % at 5.96 µM. 300,000 tested, 0.49% active;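 active = inhibition above the mean of all tested compounds plus 3 SD, set per screening campaign, cut at about 17% in these data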;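 note: 0% = plate median of test compound wells and 100% = 1 µM Z-Phe-Ala-diazomethylketone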
Active calls of the source: *; nt = no result shown. Sampled rows, rich in hits. Any-hit rate of the full collection: about 1.6%.

SMILES	HKDC1 inh	UCH37 DUB inh	TDP2 inh	PAD4 FP inh	GSTO1 counter	Fh CTSL1 inh
COc1cccc(-c2cc(C(=O)N3CCc4ccccc4C3)no2)c1	5	22*	-2	3	-8	2
O=[N+]([O-])c1cc(C(F)(F)F)cc([N+](=O)[O-])c1NN=C1CCCCC1	-10	1	3	-1	37*	3
Cc1cc2ncn(/N=C/c3ccc([N+](=O)[O-])s3)c2cc1C	-2	nt	4	-7	15	2
CC(=O)C[C@H](O)CC(=O)[C@H]1OC(=O)CCCCCc2ccccc21	-5	1	0	1	nt	nt
O=C1CS/C(=N/N=Cc2ccccc2OS(=O)(=O)c2ccccc2)N1	nt	8	nt	nt	nt	nt
Cc1ccc2nc(C)cc(NN=Cc3ccccc3O)c2c1	nt	-29	nt	nt	nt	nt
CCOC(=O)Nc1cccc(OCC(=O)Nc2ccccc2OCC)c1	-7	2	3	1	-1	30*
C=CCOC(=O)C1=C[C@@H](c2ccc(C(F)(F)F)cc2)C[C@@H](OCCCCO)O1	-1	21*	-9	-1	1	9
O=C(O)C(Cc1ccc(O)cc1)N1C(=O)c2ccccc2C1=O (centres undefined)	0	3	4	1	1	-1
CN(C)C=NC(=O)c1cc(C(=O)c2ccc(Cl)cc2)c[nH]1	9	5	8	-6	-2	18*
O=C(Nc1ccccc1)ON=C1CCCc2occc21	nt	2	nt	nt	nt	nt
FC(F)(F)c1ccc2c(c1)NCC1CCCN21 (centres undefined)	2	-8	9	0	26	22*
O=C(NC1CCCCCC1)c1ccc(Br)o1	-4	0	8	-3	-3	1
O=[N+]([O-])c1ccc(Cl)cc1Sc1nc2ccccc2o1	-10	3	9	4	5	-1
O=C(COC(=O)c1ccc(=O)n(Cc2ccccc2)n1)Nc1ccc2c(c1)OCCO2	-6	4	12	-3	15	19*
O=C(NCc1ccco1)/C(=C\C=C\c1ccccc1)NC(=O)c1ccco1	-2	13	-3	-2	-6	17*
O=C(NCc1ccco1)C(Cc1ccccc1)N1C(=O)C2C3C=CC(C3)C2C1=O (centres undefined)	3	6	-8	5	3	20*
Cc1ccc(S(=O)(=O)N2CCN(CC(=O)NN=Cc3ccccn3)CC2)cc1	nt	2	nt	nt	nt	nt
CC(=O)Nc1ccc(NC(=O)CCc2c(C)noc2C)cc1	-3	4	-3	nt	nt	nt
CC(/C=C/C=C/c1ccccc1)=N\NC(=O)c1cccnc1	-10	nt	2	-2	8	22*
N#Cc1c(N)sc(=S)c2c1CCN(Cc1ccccc1)C2	nt	nt	nt	54*	51*	109*
CCOc1cc(N2CCOCC2)c(OCC)cc1NC(=O)C(C)C	-3	1	-8	2	-5	-3
Cc1ccc(N(CC2CO2)S(=O)(=O)c2ccc(C)cc2)cc1 (centres undefined)	2	4	-2	1	74*	-3
CCOc1ccccc1/C=N/NC(=O)c1cccc(S(=O)(=O)N(CC)CC)c1	2	nt	5	1	4	0
CCC(=O)Oc1ccc(CC(=NO)c2ccc(O)cc2O)o1	nt	5	nt	nt	nt	nt
SMILES	HKDC1 inh	UCH37 DUB inh	TDP2 inh	PAD4 FP inh	GSTO1 counter	Fh CTSL1 inh
[N-]=[N+]=CC(=O)C(Cc1ccccc1)N1C(=O)c2ccccc2C1=O (centres undefined)	6	4	-8	-3	18	26*
CC(C)(C)OC(=O)N[C@@H](Cc1ccccc1)c1nnc(S(=O)(=O)Cc2ccccc2)o1	nt	nt	-18	1	1	25*
C/C(=N\NC(N)=S)C12CC3CC(CC(C3)C1)C2	-7	nt	2	2	7	18*
Cc1ccc(CN2CCN(Cc3cccn3-c3ccccn3)CC2CCO)cc1 (centres undefined)	-7	3	3	-6	0	-1
CN(C)C=Nc1sc2c(c1C(N)=O)CCCC2	nt	7	nt	nt	nt	nt
O=c1ccc(=O)n(-c2ccccc2)[nH]1	-2	4	4	7	-4	0
O=C1NC(=O)[C@@H]2C3c4ccccc4C=CN3[C@H](C(=O)c3cccs3)[C@H]12 (some centres undefined)	nt	nt	nt	8	35*	0
CC(=O)c1cccc2c(O)c(C3=Nc4ccccc4C3=O)[nH]c12	15	28*	8	-9	34	-4
COCCN1C(=O)N[C@@H](c2ccccc2)[C@@H](C(=O)OC)[C@H]1C	-3	22*	6	-1	-2	-2
Cc1cc(C)nc(Nc2cccc(C(F)(F)F)c2)n1	0	1	-10	-1	36*	-2
O=C(Cc1ccccc1)NN=Cc1ccc([N+](=O)[O-])s1	nt	1	nt	nt	nt	nt
O=C(NCc1ccccc1)NC12CC3CC(CC(C3)C1)C2	7	-2	-11	5	35*	4
O=c1ccsc2ccccc12	-4	7	5	nt	nt	nt
Cc1cc2c(cc(C(=O)OC(C(=O)NCc3ccco3)C(C)C)n2C)o1 (centres undefined)	-3	3	-6	1	-1	24*
O=C(c1cnn2ccccc12)N(Cc1ccco1)C1CCCC1	-4	5	4	2	1	47*
CC(=O)Nc1ccc(C(=O)/C=C/c2ccco2)cc1	8	0	-2	-8	9	22*
O=C(COc1cccc(Br)c1)NN=C1CCCc2ccccc21	nt	2	nt	nt	nt	nt
Cc1cc(C)c(NC(=O)c2cc(C(=O)O)ccc2C(=O)O)c([N+](=O)[O-])c1	0	47*	0	-6	8	-2
O=C(CSc1ncn[nH]1)N1CCOCC1	-10	0	-13	-2	-4	60*
C/C(=N\NC(=O)Cc1cc(=O)[nH][nH]1)c1cccc([N+](=O)[O-])c1	-3	nt	2	-5	45*	-2
Cc1ccccc1-c1cc(C(=O)NCc2cccc(C(F)(F)F)c2)nn1CC1CC(c2cccc([N+](=O)[O-])c2)=NO1 (centres undefined)	2	35*	-6	5	-5	-2
S=c1[nH]nc(-c2ccccc2)n1N=Cc1c[nH]c2ccccc12	nt	1	nt	nt	nt	nt
